An excerpt weighted towards active compounds, which were near 4.1% of everything screened.
FLuc act counter: firefly luciferase counter-screen for stimulation assays. AID 1027. P08659. activation factor at 10 µM. ATPlite luciferase biochemical, luminescence, 10 min; 0 = ATP-free wells, 1 = DMSO control. 200,000 tested, under 10 active;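 active = luciferase activation factor, scaled between plate controls, of at least 2 with compound at 10 µM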
Target sequence (P08659 whole entry, looked up): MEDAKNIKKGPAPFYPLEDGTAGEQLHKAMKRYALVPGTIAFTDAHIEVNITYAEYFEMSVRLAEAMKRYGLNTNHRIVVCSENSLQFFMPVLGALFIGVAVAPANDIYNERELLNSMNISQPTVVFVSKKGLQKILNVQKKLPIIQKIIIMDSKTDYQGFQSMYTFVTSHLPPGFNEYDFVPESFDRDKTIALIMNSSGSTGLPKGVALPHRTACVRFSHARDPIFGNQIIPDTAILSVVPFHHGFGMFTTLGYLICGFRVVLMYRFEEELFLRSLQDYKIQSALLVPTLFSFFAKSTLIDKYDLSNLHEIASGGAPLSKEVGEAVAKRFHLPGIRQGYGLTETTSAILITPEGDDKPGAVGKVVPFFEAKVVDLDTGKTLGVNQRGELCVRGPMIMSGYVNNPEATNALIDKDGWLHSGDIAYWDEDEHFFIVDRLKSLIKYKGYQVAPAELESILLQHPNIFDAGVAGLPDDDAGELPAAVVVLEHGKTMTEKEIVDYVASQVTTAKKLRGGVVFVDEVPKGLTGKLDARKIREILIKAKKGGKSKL
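Material: luciferase plus luciferin reagent, cell-free. Medium: PBS buffer for ATP. Also added: ATP substrate, dispensed from a 10.24 µM working solution in PBS. Doses: test compounds dosed from 2 mM stocks in 100% DMSO. Incubation: 10 min post-reagent at room temperature. Technique: light output (luminescence). Read-out basis: luminescence gain marking luciferase activators.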
APP 5'UTR act: APP 5'UTR luciferase reporter activation | SH-SY5Y APP 5'UTR luciferase reporter, luminescence; zero percent = DMSO vehicle wells | activation, % at 2 µM | hit rate 1% among 190,000;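 active = activation above a set limit, based on mean plus 3 SD of controls, cut at about 140% in these data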
STAT1 activator: increases IFN-gamma driven STAT1 reporter signal. NIH 3T3 STAT1-luciferase reporter, luminescence; 100% = IFN-gamma alone, no compound. activation (% of control), % at 5.5 µM. AID 932. hit rate 2.6% among 200,000;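 active = activation above the screen-wide mean activation plus 3 SD, cut at about 130% in these data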;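 also: raw ratio to IFN-gamma control signal so 100% means no change and 0% no light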
FLuc inh counter: counter-screen for luciferase assay inhibitors: firefly luciferase inhibition; ATPLite firefly luciferase biochemical luminescence, 10 min; hit rate 1.5% among 200,000; inhibition, % at 10 µM; P08659;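 active = inhibition above about 50% when tested at 10 µM, limit read from the data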
NF-kB expr up: compounds increasing NF-kB expression in human neuronal cells; NF-kB reporter expression; hits give high values; fold change at 12.5 µM; hit rate 1.6% among 190,000; AID 1239; in the data active = fold change above about 3.3
* = called active by the depositor; . = no result shown.

SMILES	FLuc act counter	APP 5'UTR act	STAT1 activator	FLuc inh counter	NF-kB expr up
Nc1c([N+](=O)[O-])c(=O)oc2ccccc12	1.1	8	98	-6	1.2
O=C(/C=C/c1cccs1)Nc1scc(-c2ccccc2)c1C(=O)O	0.2	120	99	81*	2.3
CCOc1ccc(C(CC(=O)O)n2cnnn2)cc1 (stereo not drawn)	1	11	99	-3	1.1
CCOC(=O)c1sc(=NC(=O)c2ccc(C)cc2)n(C)c1C	0.8	75	139*	21	3.7*
COc1cccc2cc(-c3nc4ccccc4o3)c(=O)oc12	0.4	122	119	60*	3
CC(C)C(C)NC(=O)COC(=O)c1cccc(C(=O)OCC(=O)NC(C)C(C)C)n1 (stereo not drawn)	1.1	1	81	-6	1.4
CC1CCCCN1C(=S)Nc1ccc(OC(F)F)cc1 (stereo not drawn)	0.9	23	100	6	1.1
O=C(O)c1ccc2nc(-c3ccccc3)sc2c1	0.6	44	68	44	9.1*
Nc1ncn(CC(=O)c2ccccc2)n1	1.1	28	98	-7	6.2*
O=C(CSCc1c(F)cccc1Cl)Nc1ccccc1C(=O)N1CCOCC1	1	-5	98	-3	1.1
Clc1ccc2c(Cl)c(-c3nnc(-c4ccccc4)o3)sc2c1	.	2	104	.	.
O=C(Nc1cccc(O)c1)c1ccc(C(F)(F)F)cc1	0.4	91	104	57*	3.7*
ClCc1csc(-c2ccc(Cl)cc2)n1	1	21	104	0	1.4
CCOC(=O)C1(CCOC)CCN(Cc2nc(C(C)C)cs2)CC1	1.1	6	93	-8	1.1
Cc1c(C(=O)Nc2ccccn2)oc2ccccc12	0.6	153*	124	45	4.5*
Cn1cc(/C=C2/SC(=O)N(c3ccccc3)C2=O)c2ccccc21	1	-8	132*	-2	1.4
NCCCC[C@H](NC(=O)C1CCNCC1)c1nnc(CN)o1	1.1	1	105	-6	0.97
CCc1nc(Sc2nc(C)cc(C)n2)c2oc3ccccc3c2n1	1.1	.	92	-6	4.3*
COc1ccc(OCC(=O)N/N=C(\C)c2cc3ccccc3o2)cc1	0.2	-3	105	81*	1.7
O=C(Nc1ccccc1O)c1ccc(Cl)cc1	0.8	43	92	20	5.7*
Cc1ccc(-n2ncc3c(NCc4ccccc4)ncnc32)cc1	1	53	136*	1	1.5
CC(C)CCn1cnc2c(sc3nc4c(cc32)CSC(C)(C)C4)c1=O	0.9	231*	118	8	0.99
COc1ccc(N=CC2=C(O)CCCC2=O)cc1	0.9	-2	136*	7	1.7
CCC(=O)Nc1ccc(NC(=S)NC(=O)c2cc3ccccc3o2)cc1	1	-10	102	-1	1.4
CN(C)c1ccc(/C=C/c2nc3ccccc3s2)cc1	0.1	14	17	93*	0.6
SMILES	FLuc act counter	APP 5'UTR act	STAT1 activator	FLuc inh counter	NF-kB expr up
CN(C)S(=O)(=O)c1cccc(C(=O)Nc2ccccc2)c1	1	0	106	4	1.3
CCOC(=O)Nc1c(O)ccc2oc(C)c(-c3ccccc3)c12	1	12	91	2	0.76
COc1ccc2occ(C(=O)c3cccs3)c2c1	0.7	55	128	33	4.3*
COc1ccc(NC(=O)c2cc(C(C)C)on2)cc1OC	0.9	25	117	5	1.5
CC(=C/c1ccc(C(C)C)cc1)/C=N/NC(=O)Cn1nc(C)cc1C	1	0	105	-2	1.1
Cc1nc(NC(=O)c2ccc(Br)s2)sc1C(=O)N(C)C	0.6	132	138*	40	3
CN1CCN(C(=O)N2CCNC2=O)CC1	1	8	104	1	1.2
Cc1ncc(CO)c(/C=N/N=C/c2ccccc2O)c1O	0.9	64	110	8	3.6*
Clc1ccc(-n2ncc3c(N4CCCCCC4)ncnc32)cc1	0.2	27	99	83*	0.23
Nc1c(N=Nc2ccccc2F)c(=O)[nH]n1-c1ccccc1	0.9	61	134*	8	3.1
COc1ccc(C(=O)c2ccc(N(C)C)cc2)c(OC)c1	1	-78	115	-5	0.9
CC(/C=N/NC(=O)Cn1nccc1C)=C\c1ccc(C(C)C)cc1	1	11	129*	-3	1.1
COc1cc(C(=O)NCCOc2cccc(C)c2)c(Br)c(OC)c1OC	1	-10	97	-2	0.98
O=C1C(=Cc2ccco2)C(=O)c2ccccc21	0.8	17	101	16	1.1
CCOC(=O)C(=Cc1ccc(OCc2ccc([N+](=O)[O-])cc2)c(OC)c1)C(=O)OCC	1	10	113	1	3.6*
NC(=O)C1(N2CCCCC2)CCN(c2ccc3nnc(-c4ccccc4)n3n2)CC1	1.1	-3	104	-8	0.78
CCOC(=O)Nc1ccc2c(c1)OCO2	1	27	115	4	1.4
O=C(NCc1ccco1)c1ccc(-c2ccccc2Cl)o1	1	25	123	2	2.4
COc1ccc(-n2c(C)cc(C3=NNC(=NC4CC4)SC3)c2C)cc1	0.7	93	42	34	1.3
COc1ccc2nc(SCC(=O)N3CCCCC3)c(C#N)cc2c1	1	15	131*	0	1.5
CCOC(=O)C1(CCCc2ccccc2)CCN(C(=O)CN2CCOC2=O)CC1	1	-5	102	-1	1.2
Cc1ccc(C(=O)N2CCCC(C(=O)c3cc(F)ccc3F)C2)s1 (stereo not drawn)	1.1	18	89	-7	1.6
CN(C)/C=C(\C#N)c1nc2ccccc2[nH]1	1	15	106	-2	1.4
CCc1ccc(NC(=O)Nc2cccs2)cc1	0.2	6	134*	85*	3.8*
O=C1c2ccccc2-c2nnc(-c3ccc(O)cc3)cc21	0.1	120	56	90*	2.4
SMILES	FLuc act counter	APP 5'UTR act	STAT1 activator	FLuc inh counter	NF-kB expr up
N#Cc1sc2nc3c(cc2c1N)CCCC3	1	0	111	3	1.1
O=C(CCCN1C(=O)c2cccc3cccc(c23)C1=O)NC1CCS(=O)(=O)C1 (stereo not drawn)	1.1	0	104	-6	1.1
O=C(COc1ccccc1)Nc1ccc(NC(=O)c2ccco2)cc1	1	18	107	0	1.3
Cc1ccc(-c2nc(-c3cccnc3)no2)cc1	0.3	105	122	66*	6.3*
N/C(=N\OC(=O)c1ccc(Cl)c(Cl)c1)c1ccccn1	0.5	140*	131*	46	4.5*
O=c1[nH]c(Nc2nc3ccccc3o2)nc2c1CCCC2	0.3	170*	90	70*	2

High-throughput results as filed in PubChem BioAssay.
